ChEMBL document CHEMBL5260843 (J Med Chem, 2019)
The source made the active and inactive calls. No cut-off for these calls is given here.

Key:
[1] = biological target: DCN1-like protein 1/NEDD8-conjugating enzyme Ubc12 (Homo sapiens, UniProt Q96GG9); assay: Inhibition of GST-tagged DCN1 PONY domain (unknown origin)/human N-terminal acetylated UBC12 (1 to 12 residues) protein-protein interaction incubated for 1 hr by HTRF analysis; format: protein assay
[2] = biological target: T1, Cullin-5 (Homo sapiens) (UniProt Q93034); assay: Inhibition of cullin5 neddylation in UBC/DCN1 overactivated human MGC-803 cells at 1 uM incubated for 24 hrs by Western blot analysis; format: cell-based
T1 sequence (whole entry): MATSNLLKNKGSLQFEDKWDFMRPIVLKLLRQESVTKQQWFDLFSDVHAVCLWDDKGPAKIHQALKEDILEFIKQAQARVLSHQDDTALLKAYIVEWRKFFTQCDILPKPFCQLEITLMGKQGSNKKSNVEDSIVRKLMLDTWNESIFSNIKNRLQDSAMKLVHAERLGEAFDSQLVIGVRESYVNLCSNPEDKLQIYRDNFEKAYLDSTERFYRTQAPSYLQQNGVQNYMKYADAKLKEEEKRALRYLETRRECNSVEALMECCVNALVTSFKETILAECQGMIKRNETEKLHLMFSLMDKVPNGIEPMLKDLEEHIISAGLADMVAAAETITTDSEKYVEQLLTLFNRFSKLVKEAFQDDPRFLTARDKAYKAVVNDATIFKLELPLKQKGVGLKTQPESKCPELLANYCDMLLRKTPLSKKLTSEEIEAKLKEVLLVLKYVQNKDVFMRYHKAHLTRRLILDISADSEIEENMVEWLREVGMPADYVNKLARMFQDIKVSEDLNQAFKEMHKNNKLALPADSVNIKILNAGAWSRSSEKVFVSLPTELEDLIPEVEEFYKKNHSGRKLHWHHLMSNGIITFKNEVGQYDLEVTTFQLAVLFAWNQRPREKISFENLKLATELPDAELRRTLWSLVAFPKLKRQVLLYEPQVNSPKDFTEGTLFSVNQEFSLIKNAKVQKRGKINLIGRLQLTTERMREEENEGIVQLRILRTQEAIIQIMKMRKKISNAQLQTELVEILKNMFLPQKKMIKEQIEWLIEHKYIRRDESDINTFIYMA
Method in brief: (§1)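 Cells in 6-well plates were exposed to compound for 24 h. MGC-803 were grown in DMEM and KYSE70 in RPMI 1640, both with 10% FBS at 37 °C and 5% CO2. Lysates were made in RIPA with protease inhibitors and quantified by BCA. 30 μg protein was run on 8% SDS-PAGE and blotted to nitrocellulose. Primary antibodies were applied overnight at 4 °C, then HRP secondaries, with ECL and film detection. GAPDH was the loading control. Run three times.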

[3] = biological target: Cullin-4B (Homo sapiens) (UniProt Q13620); assay: Inhibition of cullin4B neddylation in UBC/DCN1 overactivated human MGC-803 cells at 1 uM incubated for 24 hrs by Western blot analysis; format: cell-based; method in brief: as §1
Chain of Cullin-4B (Homo sapiens) (Q13620 whole entry): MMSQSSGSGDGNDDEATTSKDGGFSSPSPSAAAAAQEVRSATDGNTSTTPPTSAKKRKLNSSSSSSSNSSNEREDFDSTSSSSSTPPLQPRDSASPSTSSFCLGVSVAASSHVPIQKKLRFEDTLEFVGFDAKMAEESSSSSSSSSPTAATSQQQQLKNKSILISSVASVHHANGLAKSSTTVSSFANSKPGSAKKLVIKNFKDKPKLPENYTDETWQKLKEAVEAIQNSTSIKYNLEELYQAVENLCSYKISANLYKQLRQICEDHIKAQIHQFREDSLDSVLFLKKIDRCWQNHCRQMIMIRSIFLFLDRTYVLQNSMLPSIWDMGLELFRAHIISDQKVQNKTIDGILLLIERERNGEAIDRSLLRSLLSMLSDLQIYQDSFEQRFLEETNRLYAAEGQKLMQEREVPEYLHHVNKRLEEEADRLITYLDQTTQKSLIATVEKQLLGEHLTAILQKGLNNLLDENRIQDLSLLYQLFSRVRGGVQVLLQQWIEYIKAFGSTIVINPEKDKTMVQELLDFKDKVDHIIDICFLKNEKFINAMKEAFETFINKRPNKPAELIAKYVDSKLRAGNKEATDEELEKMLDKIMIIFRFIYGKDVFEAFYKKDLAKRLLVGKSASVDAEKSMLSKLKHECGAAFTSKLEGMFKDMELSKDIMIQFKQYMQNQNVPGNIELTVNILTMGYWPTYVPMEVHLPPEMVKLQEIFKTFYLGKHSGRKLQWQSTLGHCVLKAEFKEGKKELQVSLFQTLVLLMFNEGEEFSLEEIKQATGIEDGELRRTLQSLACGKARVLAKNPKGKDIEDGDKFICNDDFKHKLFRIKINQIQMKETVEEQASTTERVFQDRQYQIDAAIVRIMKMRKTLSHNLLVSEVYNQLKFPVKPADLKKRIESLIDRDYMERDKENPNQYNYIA

[4] = biological target: Cullin-4A (Homo sapiens) (UniProt Q13619); assay: Inhibition of cullin4A neddylation in UBC/DCN1 overactivated human MGC-803 cells at 1 uM incubated for 24 hrs by Western blot analysis; format: cell-based; method in brief: as §1
Chain of Cullin-4A (Homo sapiens) (Q13619 whole entry): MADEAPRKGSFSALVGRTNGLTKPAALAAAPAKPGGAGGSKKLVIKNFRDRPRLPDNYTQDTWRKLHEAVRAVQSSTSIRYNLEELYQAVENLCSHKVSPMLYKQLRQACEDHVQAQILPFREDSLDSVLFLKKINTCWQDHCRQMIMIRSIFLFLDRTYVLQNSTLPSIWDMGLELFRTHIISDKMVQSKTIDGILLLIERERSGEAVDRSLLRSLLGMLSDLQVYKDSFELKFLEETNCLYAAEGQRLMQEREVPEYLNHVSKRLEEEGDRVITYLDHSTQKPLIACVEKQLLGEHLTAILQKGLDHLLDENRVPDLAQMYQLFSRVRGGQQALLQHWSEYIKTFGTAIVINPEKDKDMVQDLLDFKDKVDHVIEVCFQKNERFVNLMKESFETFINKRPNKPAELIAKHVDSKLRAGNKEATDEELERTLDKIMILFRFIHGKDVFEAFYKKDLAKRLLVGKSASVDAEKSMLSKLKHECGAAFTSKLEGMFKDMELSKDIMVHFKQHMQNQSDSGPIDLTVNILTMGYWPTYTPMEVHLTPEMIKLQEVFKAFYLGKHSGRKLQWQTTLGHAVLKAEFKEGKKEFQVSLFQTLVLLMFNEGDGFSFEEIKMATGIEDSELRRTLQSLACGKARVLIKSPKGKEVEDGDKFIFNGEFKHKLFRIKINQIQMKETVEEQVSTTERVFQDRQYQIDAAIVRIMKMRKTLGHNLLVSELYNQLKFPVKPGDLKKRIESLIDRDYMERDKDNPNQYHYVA

[5] = test system: MGC-803; assay: Inhibition of cullin3 neddylation in UBC/DCN1 overactivated human MGC-803 cells at 1 uM incubated for 24 hrs by Western blot analysis; format: cell-based; method in brief: as §1
[6] = test system: MGC-803; assay: Inhibition of cullin2 neddylation in UBC/DCN1 overactivated human MGC-803 cells at 1 uM incubated for 24 hrs by Western blot analysis; format: cell-based; method in brief: as §1
[7] = biological target: Cullin-1 (Homo sapiens) (UniProt Q13616); assay: Inhibition of cullin1 neddylation in UBC/DCN1 overactivated human MGC-803 cells at 1 uM incubated for 24 hrs by Western blot analysis; format: cell-based; method in brief: as §1
Chain of Cullin-1 (Homo sapiens) (Q13616 whole entry): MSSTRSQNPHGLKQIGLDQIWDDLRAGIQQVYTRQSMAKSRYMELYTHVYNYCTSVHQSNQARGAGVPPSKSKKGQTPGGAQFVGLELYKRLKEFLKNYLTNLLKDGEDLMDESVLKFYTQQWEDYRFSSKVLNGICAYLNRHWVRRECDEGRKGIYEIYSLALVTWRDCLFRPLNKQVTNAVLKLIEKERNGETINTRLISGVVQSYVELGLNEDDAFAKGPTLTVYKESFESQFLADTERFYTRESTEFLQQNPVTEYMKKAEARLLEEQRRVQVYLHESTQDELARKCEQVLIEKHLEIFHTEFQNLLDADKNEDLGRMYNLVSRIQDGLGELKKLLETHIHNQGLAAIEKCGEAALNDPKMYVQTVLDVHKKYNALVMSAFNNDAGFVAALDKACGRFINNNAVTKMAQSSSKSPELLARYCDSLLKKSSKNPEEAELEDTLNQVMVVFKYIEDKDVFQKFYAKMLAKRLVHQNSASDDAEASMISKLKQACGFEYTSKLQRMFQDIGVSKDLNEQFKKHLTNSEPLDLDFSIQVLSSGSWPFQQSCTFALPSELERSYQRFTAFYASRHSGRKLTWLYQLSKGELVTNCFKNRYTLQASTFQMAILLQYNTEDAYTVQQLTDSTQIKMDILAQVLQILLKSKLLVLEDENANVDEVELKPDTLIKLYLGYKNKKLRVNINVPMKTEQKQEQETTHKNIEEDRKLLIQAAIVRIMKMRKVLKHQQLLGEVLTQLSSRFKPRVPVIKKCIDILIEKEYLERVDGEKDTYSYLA

[8] = test system: MGC-803; assay: Induction of p21 accumulation in human MGC-803 cells 0.03 to 3 uM incubated for 24 hrs by Western blot analysis; format: functional, cell-based; settings: dose 0.03-3 µM; method in brief: as §1
[9] = test system: MGC-803; assay: Induction of p27 accumulation in human MGC-803 cells 0.03 to 3 uM incubated for 24 hrs by Western blot analysis; format: functional, cell-based; settings: dose 0.03-3 µM; method in brief: as §1
[10] = test system: MGC-803; assay: Induction of NRF2 accumulation in human MGC-803 cells 0.03 to 3 uM incubated for 24 hrs by Western blot analysis; format: functional, cell-based; settings: dose 0.03-3 µM; method in brief: as §1
[11] = test system: MGC-803; assay: Induction of ROS generation in human MGC-803 cells at 3 uM incubated for 24 hrs by DCFH-DA staining based flow cytometry analysis (reference value: 1.4%); format: functional
[12] = test system: MGC-803; assay: Induction of ROS generation in human MGC-803 cells at 1 uM incubated for 24 hrs by DCFH-DA staining based flow cytometry analysis (reference value: 1.4%); format: functional
[13] = test system: MGC-803; assay: Induction of ROS generation in human MGC-803 cells at 0.3 uM incubated for 24 hrs by DCFH-DA staining based flow cytometry analysis (reference value: 1.4%); format: functional
[14] = biological target: Cullin-1 (Homo sapiens) (UniProt Q13616); assay: Inhibition of cullin1 neddylation in UBC/DCN1 overactivated human MGC-803 cells at 0.3 to 10 uM incubated for 24 hrs by Western blot analysis; format: cell-based; settings: dose 0.3-10 µM; method in brief: as §1
[15] = test system: MGC-803; assay: Inhibition of cullin3 neddylation in UBC/DCN1 overactivated human MGC-803 cells at 0.3 to 10 uM incubated for 24 hrs by Western blot analysis; format: cell-based; settings: dose 0.3-10 µM; method in brief: as §1
[16] = biological target: T1, Cullin-5 (Homo sapiens); assay: Inhibition of cullin5 neddylation in UBC/DCN1 overactivated human MGC-803 cells at 0.3 to 10 uM incubated for 24 hrs by Western blot analysis; format: cell-based; settings: dose 0.3-10 µM; method in brief: as §1
[17] = biological target: Cullin-4B (Homo sapiens) (UniProt Q13620); assay: Inhibition of cullin4B neddylation in UBC/DCN1 overactivated human MGC-803 cells at 0.3 to 10 uM incubated for 24 hrs by Western blot analysis; format: cell-based; settings: dose 0.3-10 µM; method in brief: as §1
[18] = biological target: Cullin-4A (Homo sapiens) (UniProt Q13619); assay: Inhibition of cullin4A neddylation in UBC/DCN1 overactivated human MGC-803 cells at 0.3 to 10 uM incubated for 24 hrs by Western blot analysis; format: cell-based; settings: dose 0.3-10 µM; method in brief: as §1
[19] = test system: MGC-803; assay: Inhibition of cullin2 neddylation in UBC/DCN1 overactivated human MGC-803 cells at 0.3 to 10 uM incubated for 24 hrs by Western blot analysis; format: cell-based; settings: dose 0.3-10 µM; method in brief: as §1

Chain of DCN1-like protein 1/NEDD8-conjugating enzyme Ubc12 (Q96GG9 whole entry, the tested form may be a part): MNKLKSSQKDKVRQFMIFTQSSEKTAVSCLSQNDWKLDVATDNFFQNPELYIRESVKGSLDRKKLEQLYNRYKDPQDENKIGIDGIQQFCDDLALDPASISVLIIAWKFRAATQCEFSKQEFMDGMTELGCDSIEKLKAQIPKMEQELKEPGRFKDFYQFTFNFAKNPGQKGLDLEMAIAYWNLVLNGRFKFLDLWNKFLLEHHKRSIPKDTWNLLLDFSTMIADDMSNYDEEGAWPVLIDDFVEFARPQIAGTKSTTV
Chain of DCN1-like protein 1/NEDD8-conjugating enzyme Ubc12 (P61081 whole entry, further chain, the tested form may be a part): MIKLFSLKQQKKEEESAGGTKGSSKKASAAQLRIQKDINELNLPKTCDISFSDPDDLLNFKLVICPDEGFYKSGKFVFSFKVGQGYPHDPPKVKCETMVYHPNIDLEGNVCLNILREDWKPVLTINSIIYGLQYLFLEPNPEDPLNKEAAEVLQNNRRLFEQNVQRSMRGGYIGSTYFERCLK

SMILES	IC50 [1] [nM]	further results
Cc1cc(Sc2nnnn2CCN(C)C)n2nc(SCc3cccc(C(F)(F)F)c3)nc2n1	1080	–
Cc1cc(Sc2nnnn2CCN(C)C)n2nc(SCc3cc(=O)oc4c3ccc3ccccc34)nc2n1	309	–
Cc1cc(Sc2nnnn2CCN(C)C)n2nc(SCc3ccc(Cl)c(F)c3)nc2n1	17	–
CN(C)CCn1nnnc1Sc1ncnc2ccsc12	> 50000	–
NS(=O)(=O)OC[C@@H]1C[C@@H](n2ccc3c(N[C@H]4CCc5ccccc54)ncnc32)C[C@@H]1O	–	inhibition [2]: Active; inhibition [3]: Active; inhibition [4]: Active; inhibition [5]: Active; inhibition [6]: Active; inhibition [7]: Active; Activity [8]: Active; Activity [9]: Active; Activity [10]: Active
Cc1cc(Sc2nnnn2CCN(C)C)n2ncnc2n1	51	–
Cc1cc(Sc2nnnn2CCN(C)C)n2nc(SCc3csc4ccc(Cl)cc34)nc2n1	4890	–
CN(C)CCn1nnnc1Sc1cc(-c2ccccc2)nc2ncnn12	130	–
Cc1cc(Sc2nnnn2CCN(C)C)n2nc(SCc3ccc(Br)cc3)nc2n1	15	–
CCc1cc(Sc2nnnn2CCN(C)C)n2nc(SCc3ccccc3)nc2n1	352	–
C=CCSc1nc2nc(C)cc(Sc3nnnn3CCN(C)C)n2n1	137	–
Cc1cc(Sc2nnnn2CCN(C)C)n2nc(SCc3cccc4ccccc34)nc2n1	209	–
Cc1nc2nc(SCc3ccc(Cl)cc3)nn2c(Sc2nnnn2CCN(C)C)c1C	3360	–
Cc1cc(Sc2nnnn2CCN(C)C)n2nc(SCc3cccc(Br)c3)nc2n1	195	–
CCCCCc1c(C)nc2nc(SCc3ccc(Cl)cc3)nn2c1Sc1nnnn1CCN(C)C.Cl	> 50000	Activity [11]: 0.7%; Activity [12]: 2.6%; Activity [13]: 2.5%; inhibition [14]: inactive; inhibition [15]: inactive; inhibition [16]: inactive; inhibition [17]: inactive; inhibition [18]: inactive; inhibition [19]: inactive
Cc1cc(Sc2nnnn2CCN(C)C)n2nc(SCCc3ccccc3)nc2n1	438	–
Cc1cc(Sc2nnnn2CCN(C)C)n2nc(SCc3ccc(F)cc3)nc2n1	16	–
CN(C)CCn1nnnc1Sc1cc(-c2ccccc2)nc2nc(SCc3ccccc3)nn12	290	–
Cc1cc(Sc2nnnn2CCN(C)C)n2nc(SCc3c(Cl)cccc3Cl)nc2n1	192	–
Cc1cc(Sc2nnnn2CCN(C)C)n2nc(SCC3CCCCC3)nc2n1	58	–
c1ccc(-c2cc(Sc3nnnn3-c3ccccc3)n3ncnc3n2)cc1	15800	–
Cc1cc(Sc2nnnn2CCN(C)C)n2nc(SC(C)C)nc2n1	268	–
Cc1cc(Sc2nnnn2CCN(C)C)n2nc(SCc3ccccc3C(F)(F)F)nc2n1	654	–
